Screens from PubChem BioAssay.
Rows were chosen to be rich in hits. Some 2.7% of all compounds tested hit in one or more screens of this group.
MLL AF4-AF9 inh – blocks AF4 peptide binding to human AF9 | inhibition, % at 10 µM | P42568 | AlphaScreen, biotin-AF4 peptide binding to FLAG-AF9 | 350,000 tested, 0.47% active;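 active means every replicate reaching a set inhibition limit, whatever the replicate mean, cut at about 25% in these data; inconclusive means mean inhibition reaches that limit but some replicates miss it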
S100A4 MyoIIA – blocks human S100A4 binding to myosin IIA peptide; P26447; inhibition, % at 10.7 µM; S100A4/TAMRA-MyoIIA peptide fluorescence polarization; 360,000 tested, 0.14% active;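 active means mean inhibition of at least 70% across replicates, with every replicate also reaching that level; inconclusive means mean inhibition reaches 70% but some replicates fall short; inactive means mean inhibition below 70%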
Target sequence (P26447 whole entry, looked up): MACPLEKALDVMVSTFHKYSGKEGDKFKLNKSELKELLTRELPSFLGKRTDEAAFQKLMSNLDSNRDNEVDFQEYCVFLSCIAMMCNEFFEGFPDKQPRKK
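Test system – S100A4 monomer (human) · Compound – single-point compound testing · Schedule – 5 min incubation before reading · Probe or stimulus – TAMRA-labelled myosin IIA heavy-chain peptide probe, 5 nM · Benchmarks – neutral control DMSO, positive control TFP · Medium – Calcium-containing HEPES buffer, pH 7.2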
CaV13 FRET inh – Disruptors of the CACNA1D IQ motif to Ca2+-dependent inactivation inhibitor domain association, primary screening, Förster resonance energy transfer in intact living …. HEK cells, CFP/YFP FRET ICDI-IQ, plate reader, 10 min; percent FRET-ratio fall versus neutral wells. inhibition, % at 12.3 µM. 340,000 tested, 0.098% active. AID 743397;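 active means mean replicate inhibition of at least 30% and at least 1% of replicates passing that level; inconclusive means only one of the two criteria is met; inactive means neither criterion is met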
SIRT5 block – sirtuin-5 (human) deacylase inhibition. AID 652115. inhibition, % at 15 µM. 330,000 tested, 1.1% active. Purified SirT5, succinyl-peptide AMC, trypsin-coupled fluorescence; in the data active means inhibition above about 15%; inconclusive means no clear call, values can overlap the other calls
Target sequence (Q9NXA8 whole entry, looked up): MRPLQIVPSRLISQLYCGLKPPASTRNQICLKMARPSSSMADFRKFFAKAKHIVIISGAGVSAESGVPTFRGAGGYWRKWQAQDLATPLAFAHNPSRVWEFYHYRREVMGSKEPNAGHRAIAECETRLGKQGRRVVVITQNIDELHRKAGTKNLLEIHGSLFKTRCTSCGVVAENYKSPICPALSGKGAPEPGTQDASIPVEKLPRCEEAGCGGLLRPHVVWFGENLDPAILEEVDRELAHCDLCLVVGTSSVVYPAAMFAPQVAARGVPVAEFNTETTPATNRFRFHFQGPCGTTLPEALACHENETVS
DENV2 CPE rescue – inhibitors of DENV2 cytopathic effect | DENV2-infected cells, cytopathic effect rescue, plate reader | CPE inhibition, % at 9.99 µM | 350,000 tested, 1.7% active; in the data active means CPE inhibition above about 20%, passing the limit was not always enough; inconclusive means no clear call, values can overlap the other calls; tested in BHK-21 cells
Each line names hits and unclear results; the compound was inactive in the other large screens; ! = a repeat was not active.

C/C=C/c1ccc([C@H]2[C@@H](CNC(=O)NC(C)C)N(C(=O)C3CC3)[C@H]2CO)cc1	none (no result: CaV13 FRET inh)
C[C@H]1CN([C@@H](C)CO)S(=O)(=O)c2ccc(-c3ccc(C(=O)N(C)C)cc3)cc2O[C@H]1CN(C)C(=O)Nc1ccccc1F	none (no result: CaV13 FRET inh)
COc1ccc(S(=O)(=O)N(C)C[C@H]2Oc3ccc(NC(=O)CCCN(C)C)cc3CC(=O)N([C@@H](C)CO)C[C@@H]2C)cc1	none (no result: CaV13 FRET inh)
CCC(=O)N1C[C@@H](C)[C@@H](OC)CN(C)C(=O)c2ccc(NC(=O)Nc3ccc(Cl)cc3)cc2OC[C@H]1C	DENV2 CPE rescue 80 (no result: CaV13 FRET inh)
CC1=NN(C(=O)c2ccc(Cn3cc([N+](=O)[O-])cn3)cc2)C(O)(C(F)(F)F)C1 (configuration not stated)	SIRT5 block 18 (no result: DENV2 CPE rescue)
Cc1ccc(S(=O)(=O)Nc2ccc3c(c2)C(=O)N([C@@H](C)CO)C[C@@H](C)[C@@H](CN(C)C(=O)CCC(F)(F)F)OCCCC[C@H](C)O3)cc1	none (no result: CaV13 FRET inh)
C[C@H](CO)N1C[C@H](C)[C@@H](CN(C)C)Oc2ccc(NC(=O)NC3CCCCC3)cc2C1=O	none (no result: CaV13 FRET inh)
CCC(=O)N[C@@H]1CC[C@H](CCNC(=O)Nc2ccc(C(F)(F)F)cc2)O[C@@H]1CO	none (no result: CaV13 FRET inh)
COCC#Cc1ccc([C@@H]2[C@@H](CO)N3CCCCN(S(=O)(=O)c4ccccc4F)C[C@@H]23)cc1	DENV2 CPE rescue 21 (no result: CaV13 FRET inh)
C[C@@H]1CN([C@@H](C)CO)C(=O)Cc2cc(NC(=O)Nc3cccc4ccccc34)ccc2O[C@H]1CN(C)Cc1ccc(Oc2ccccc2)cc1	none (no result: CaV13 FRET inh)
C=CCn1c(C)nnc1SCC(=O)NC1CCCCC1	none
CC(C)CC#Cc1ccc2c(c1)O[C@@H](CN(C)C(=O)NC1CCCC1)[C@H](C)CN([C@@H](C)CO)S2(=O)=O	SIRT5 block 15.8 (no result: CaV13 FRET inh)
C[C@@H]1CN([C@@H](C)CO)C(=O)c2cc(NS(=O)(=O)c3cccs3)ccc2O[C@@H](C)CCCCO[C@@H]1CN(C)S(=O)(=O)c1cn(C)cn1	DENV2 CPE rescue 33.6 (no result: CaV13 FRET inh)
Cc1ccc(-c2ccc3c(c2)O[C@H](CN(C)Cc2cccnc2)[C@H](C)CN([C@@H](C)CO)S3(=O)=O)cc1	SIRT5 block 15 (no result: CaV13 FRET inh)
Cc1ccccc1-c1ccc(C2[C@@H]3CN(C(=O)c4cnccn4)C[C@H]2N3)cc1 (some centres not stated)	DENV2 CPE rescue 29! (no result: MLL AF4-AF9 inh, S100A4 MyoIIA, CaV13 FRET inh, SIRT5 block)
O=C(c1cnccn1)N1CC(=O)N2[C@H](CO)[C@@H](c3ccc(-c4ccc(F)cc4)cc3)[C@H]2C1	S100A4 MyoIIA 124 (no result: CaV13 FRET inh)
N#C[C@H]1[C@@H](c2ccc(-c3ccccc3F)cc2)[C@H](CO)N1C(=O)C1CC1	none (no result: CaV13 FRET inh)
C[C@H]1CN([C@@H](C)CO)S(=O)(=O)c2ccc(C3=CCCCC3)cc2O[C@@H]1CN(C)C(=O)C1CCCCC1	none (no result: CaV13 FRET inh)
CC(C)NC(=O)N(C)C[C@H]1OCCCC[C@@H](C)Oc2ccc(NC(=O)c3ccncc3)cc2C(=O)N([C@H](C)CO)C[C@@H]1C	none (no result: CaV13 FRET inh)
COc1ccc2nc3cc(Cl)ccc3c(Nc3cc(CN4CCCC4)c(O)c(CN4CCCC4)c3)c2n1	MLL AF4-AF9 inh 47
COCCCNC(=O)[C@@H](Cc1ccccc1)NC(=O)[C@H]1O[C@@H](n2ccc(=O)[nH]c2=O)[C@H](O)[C@@H]1O	none (no result: MLL AF4-AF9 inh)
Cc1ccc(S(=O)(=O)N2C[C@@H]3[C@H]4CC[C@H](C4)[C@@H]3[C@@H](C)[C@@H]2c2ccn([Si](C(C)C)(C(C)C)C(C)C)c2)cc1	DENV2 CPE rescue 25
Cc1ccccc1OCC(=O)OCC(=O)NCCNC(=O)COC(=O)COc1ccccc1C	DENV2 CPE rescue 44
C[C@H](CO)N1C[C@H](C)[C@@H](CN(C)S(=O)(=O)c2ccc(F)cc2)OCCCC[C@H](C)Oc2ccc(NC(=O)NC3CCCCC3)cc2C1=O	none (no result: CaV13 FRET inh)
COc1ccc2c3c(n(C)c2c1)[C@@H](CO)N(C(=O)Nc1ccc(F)cc1)CC31CN(C(=O)c2cccnc2)C1	none (no result: CaV13 FRET inh)
Cc1nn(Cc2cccc(C(=O)O)c2)c(C)c1[N+](=O)[O-]	DENV2 CPE rescue inconclusive
COc1cccc(-c2cnc3c(c2)C(=O)N([C@@H](C)CO)C[C@@H](C)[C@H](CN(C)Cc2ccc(F)cc2)O3)c1	none (no result: CaV13 FRET inh)
C=CCNC(=O)COC(=O)COc1ccc(Cl)cc1C	SIRT5 block 17 (no result: MLL AF4-AF9 inh, DENV2 CPE rescue)
O=C(C[C@H]1C[C@H]2c3cc(NC(=O)Nc4ccccc4)ccc3O[C@H]2[C@@H](CO)O1)NCc1ccncc1	SIRT5 block 17.8 (no result: CaV13 FRET inh)
